Laboratory results reported in ChEMBL document CHEMBL4808231, “Development of curcumin-based amyloid β aggregation inhibitors for Alzheimer's disease using the SAR matrix approach” (Bioorg Med Chem, 2021).
Active and inactive are the calls of the source. The rule behind the calls is not given here.

How the values were obtained:
[1] = Neurotoxicity in mouse N2a cells assessed as cell viability for 24 hrs by MTT assay; type: cell-based
Summary of the method: (§1)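 N2A or U87 MG cells (8x10^3/well, DMEM + 10% FBS, grown overnight at 37 °C, 5% CO2) treated 24 h with compound at 1, 5, 10, 25, 50, 100 and 200 µM. MTT 0.5 mg/mL for 3 h, DMSO added, absorbance read at 550 nm. IC50 from semi-log dose-response plots; mean ± s.d. of three independent experiments in triplicate.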

[2] = Inhibition of human amyloid beta 42 aggregation assessed as decreasing in fluorescence intensity for 3 hrs by ThT fluorescence assay
Summary of the method: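 Aβ42 monomer (20 µM final) plus ThT (20 µM final, diluted in PBS pH 7.4) and serial 10-fold compound dilutions (1 to 0.00001 µM), 37 °C for 3 h with 15 s shaking every 5 min. Fluorescence read at ex 430/em 480 nm and corrected against a PBS+ThT blank. IC50 taken from intensity at half Vmax versus concentration; mean ± s.d. of triplicates.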

[3] = Neurotoxicity in human U87 MG cells assessed as cell viability for 24 hrs by MTT assay; type: cell-based, U-87MG ATCC; settings: U-87 MG; summary of the method: as §1
[4] = tested on: N2a; assay: Neuroprotective effect against amyloid beta-induced cytotoxicity in mouse N2a cells assessed as cell viability measured after 3 hrs by MTT assay (reference value: 55%); type: functional
[5] = molecular target: Amyloid-beta precursor protein (Homo sapiens) (UniProt P05067); assay: Inhibition of amyloid beta (unknown origin) aggregation assessed as increase in generation of amyloid beta oligomers at 10 uM incubated for 30 mins by negative staining TEM imaging analysis
Sequence of Amyloid-beta precursor protein (Homo sapiens) (P05067 whole entry): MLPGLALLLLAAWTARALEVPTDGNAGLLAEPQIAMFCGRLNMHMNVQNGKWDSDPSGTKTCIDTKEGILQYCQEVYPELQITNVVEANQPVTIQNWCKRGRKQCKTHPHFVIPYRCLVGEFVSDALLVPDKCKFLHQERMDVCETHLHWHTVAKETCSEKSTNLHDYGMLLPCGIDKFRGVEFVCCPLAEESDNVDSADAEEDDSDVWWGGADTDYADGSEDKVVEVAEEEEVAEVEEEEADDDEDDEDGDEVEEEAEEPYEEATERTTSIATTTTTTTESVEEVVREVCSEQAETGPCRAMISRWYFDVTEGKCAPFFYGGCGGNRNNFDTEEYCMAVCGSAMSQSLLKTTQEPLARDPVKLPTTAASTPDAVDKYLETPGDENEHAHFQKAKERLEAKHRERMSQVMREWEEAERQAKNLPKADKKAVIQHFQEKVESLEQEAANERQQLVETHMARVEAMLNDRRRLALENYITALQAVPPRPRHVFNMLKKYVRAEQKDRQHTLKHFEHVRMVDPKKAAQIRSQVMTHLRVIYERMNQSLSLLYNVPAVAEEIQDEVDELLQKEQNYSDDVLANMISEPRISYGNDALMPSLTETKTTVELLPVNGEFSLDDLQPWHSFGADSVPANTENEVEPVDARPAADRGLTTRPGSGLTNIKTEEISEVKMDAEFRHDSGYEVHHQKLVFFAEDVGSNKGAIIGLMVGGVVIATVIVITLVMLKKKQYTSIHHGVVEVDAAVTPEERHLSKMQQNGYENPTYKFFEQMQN
Summary of the method: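 Aβ monomer stock (500 µM in 2 mM NaOH, centrifuged supernatant) diluted to 5 µM, incubated alone or with compound in PBS pH 7.4 at 37 °C for 30 min. Sample applied to plasma-hydrophilised carbon grid for 1 min at RT, washed with water, stained 1 min with 1% Nano-W, imaged by TEM at 200 kV.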

| IC50 [2] [nM] | inhibition [5] | SMILES | IC50 [1] [nM] | IC50 [3] [nM] | Activity [4] [%] |
| --- | --- | --- | --- | --- | --- |
| 13 |  | COc1cc(/C=C/C(=O)CC(=O)/C=C/c2cccc(C(F)(F)F)c2)ccc1O | 65700 | 88700 |  |
| 22 |  | COC(=O)COc1ccc(/C=C/C(=O)CC(=O)/C=C/c2ccc(O)c(C(F)(F)F)c2)cc1OC |  |  |  |
| 46 |  | COC(=O)COc1ccc(/C=C/C(=O)CC(=O)/C=C/c2cccc(C(F)(F)F)c2)cc1OC |  |  |  |
| 698 |  | COc1cc(/C=C/C(=O)CC(=O)/C=C/c2ccc(OCC(=O)O)c(C(F)(F)F)c2)ccc1O |  |  |  |
| 52 |  | COc1cc(/C=C/C(=O)CC(=O)/C=C/c2ccc(O)c(C(F)(F)F)c2)ccc1O |  |  |  |
| 109 |  | COC(=O)COc1ccc(/C=C/C(=O)CC(=O)/C=C/c2ccc(O)c(C(F)(F)F)c2)cc1C(F)(F)F |  |  |  |
| 18 |  | O=C(/C=C/c1cccc(C(F)(F)F)c1)CC(=O)/C=C/c1ccc(O)c(C(F)(F)F)c1 |  |  |  |

Second part, the compound before the results:

| SMILES | IC50 [2] [nM] | inhibition [5] | IC50 [1] [nM] | IC50 [3] [nM] | Activity [4] [%] |
| --- | --- | --- | --- | --- | --- |
| COC(=O)COc1ccc(/C=C/C(=O)CC(=O)/C=C/c2ccc(O)c(OC)c2)cc1OC | 29 |  |  |  |  |
| COC(=O)COc1ccc(/C=C/C(=O)CC(=O)/C=C/c2ccc(OCC(=O)OC)c(C(F)(F)F)c2)cc1OC | 55 |  |  |  |  |
| Nc1c2c(nc3ccccc13)CCCC2 [TACRINE] | 22 |  |  |  |  |
| COc1cc(/C=C/C(=O)CC(=O)/C=C/c2ccc(O)c(OC)c2)ccc1O [CURCUMIN] | 693 |  | 22600 | 18400 |  |
| COc1cc(/C=C/C(=O)CC(=O)/C=C/c2ccc(OCC(=O)OC(C)(C)C)c(C(F)(F)F)c2)ccc1O | 55 |  | > 100000 | > 100000 | >90 |
| COC(=O)COc1ccc(/C=C/C(=O)CC(=O)/C=C/c2ccc(O)c(OC)c2)cc1C(F)(F)F | 7 | Active | 38700 | 90000 | 70 |
